Assay results from ChEMBL document CHEMBL2150881, “JD-5006 and JD-5037: peripherally restricted (PR) cannabinoid-1 receptor blockers related to SLV-319 (Ibipinabant) as metabolic disorder therapeutics devoid of CNS liabilities” (Bioorg Med Chem Lett, 2012).

Tests used:
Cannabinoid receptor 1 [1] = target: T1, Cannabinoid receptor 1 (Homo sapiens, UniProt P21554); assay: Displacement of 3[H]ligand from recombinant human CB1 receptor
How it was run: (§1)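 Radioligand displacement from human recombinant CB1 and CB2 protein by a [³H] ligand. Initial screen at two concentrations in duplicate, with values >100 nM estimated. Percent inhibition read at 100 nM. IC₅₀ taken from four-point concentration curves run in duplicate.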

Cannabinoid receptor 2 = Cannabinoid receptor 2 (Homo sapiens, UniProt P34972); assay: Displacement of 3[H]ligand from recombinant human CB2 receptor; how it was run: as §1
Chain of Cannabinoid receptor 2 (P34972 whole entry): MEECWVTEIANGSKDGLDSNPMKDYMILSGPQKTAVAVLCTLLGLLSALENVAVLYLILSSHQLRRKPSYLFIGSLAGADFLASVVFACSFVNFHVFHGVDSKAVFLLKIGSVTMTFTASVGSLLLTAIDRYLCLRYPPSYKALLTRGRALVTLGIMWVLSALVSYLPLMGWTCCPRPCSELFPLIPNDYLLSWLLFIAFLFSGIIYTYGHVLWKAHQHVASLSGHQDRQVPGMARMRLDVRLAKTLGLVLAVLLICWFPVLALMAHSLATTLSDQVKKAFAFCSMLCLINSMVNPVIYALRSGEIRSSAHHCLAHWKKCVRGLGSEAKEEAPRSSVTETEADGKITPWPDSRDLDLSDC

[2] = Apparent permeability from basolateral to apical side in MDR expressing MDCK cells by LC-MS-MS analysis; format: ADME, cell-based, Canis lupus familiaris; conditions: dog, MDCK-MDR1
How it was run: (§2)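 Permeability measured across MDR-MDCK kidney cell monolayers, giving apparent permeability (Papp) in the apical-to-basolateral and basolateral-to-apical directions.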

[3] = Apparent permeability from apical to basolateral side in MDR expressing MDCK cells by LC-MS-MS analysis; format: ADME, cell-based, Canis lupus familiaris; conditions: dog, MDCK-MDR1; how it was run: as §2
[4] = Efflux ratio of permeability from […] in MDR expressing MDCK cells; format: ADME, cell-based, Canis lupus familiaris; conditions: dog, MDCK-MDR1
Cannabinoid receptor 1 [5] = target: T1, Cannabinoid receptor 1; assay: Displacement of 3[H]ligand from recombinant human CB1 receptor at 100 nM; how it was run: as §1
[6] = target: Cannabinoid receptor 1 (Mus musculus) (UniProt P47746); conditions: Cerebellum, 30 mg/kg
Chain of Cannabinoid receptor 1 (Mus musculus) (P47746 whole entry): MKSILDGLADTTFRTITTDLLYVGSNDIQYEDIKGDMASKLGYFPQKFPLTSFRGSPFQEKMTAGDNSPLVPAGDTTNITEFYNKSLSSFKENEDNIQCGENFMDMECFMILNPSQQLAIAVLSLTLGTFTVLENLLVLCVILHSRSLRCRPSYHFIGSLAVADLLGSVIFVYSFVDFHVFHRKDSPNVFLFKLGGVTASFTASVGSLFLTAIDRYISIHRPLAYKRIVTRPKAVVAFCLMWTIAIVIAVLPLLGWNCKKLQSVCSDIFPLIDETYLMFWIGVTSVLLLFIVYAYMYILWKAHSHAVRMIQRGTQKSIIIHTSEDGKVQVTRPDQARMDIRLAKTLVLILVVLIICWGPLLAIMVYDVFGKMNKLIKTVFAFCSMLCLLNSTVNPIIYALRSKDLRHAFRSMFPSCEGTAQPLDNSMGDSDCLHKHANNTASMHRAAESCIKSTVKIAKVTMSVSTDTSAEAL

Mus musculus [7] = assay: In vivo receptor occupancy at CB1 receptor in mouse hippocampus assessed as inhibition of [3H]SR141716A binding at 3 mg/kg, po for 3 days measured after 1 hr post last dose; format: functional
How it was run: (§3)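 Chow-fed mice dosed orally once daily at 3 or 30 mg/kg for 3 consecutive days, killed 1 h after the last dose. [3H]SR141716A was given by lateral tail-vein injection 30 min before euthanasia. Hippocampus, cerebellum and brain stem (reference region) were scintillation-counted as DPM/mg. Binding potential = (receptor − reference)/reference. Occupancy (%) = 100 × (vehicle BP − drug BP)/vehicle BP. 5 animals per dose.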

Mus musculus [8] = assay: In vivo receptor occupancy at CB1 receptor in mouse hippocampus assessed as inhibition of [3H]SR141716A binding at 30 mg/kg, po for 3 days measured after 1 hr post last dose; format: functional; how it was run: as §3
Mus musculus [9] = assay: In vivo receptor occupancy at CB1 receptor in mouse cerebellum assessed as inhibition of [3H]SR141716A binding at 3 mg/kg, po for 3 days measured after 1 hr post last dose; format: functional; how it was run: as §3

T1 sequence (P21554 whole entry): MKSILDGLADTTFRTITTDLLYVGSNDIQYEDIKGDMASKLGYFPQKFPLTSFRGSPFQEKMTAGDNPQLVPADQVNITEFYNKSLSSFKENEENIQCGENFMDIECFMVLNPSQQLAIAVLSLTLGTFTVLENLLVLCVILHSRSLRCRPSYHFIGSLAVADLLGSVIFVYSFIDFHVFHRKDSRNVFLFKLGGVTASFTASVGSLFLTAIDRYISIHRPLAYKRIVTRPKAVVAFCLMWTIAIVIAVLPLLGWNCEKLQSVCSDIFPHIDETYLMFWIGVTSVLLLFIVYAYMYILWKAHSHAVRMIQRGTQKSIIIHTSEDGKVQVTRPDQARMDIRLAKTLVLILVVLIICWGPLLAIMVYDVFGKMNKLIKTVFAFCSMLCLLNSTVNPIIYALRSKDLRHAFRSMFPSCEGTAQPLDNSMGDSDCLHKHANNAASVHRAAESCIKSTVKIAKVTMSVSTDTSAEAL

Row | Compound | IC50 (Cannabinoid receptor 1 [1]) [µM] | IC50 (Cannabinoid receptor 2) [µM] | also measured
1 | C[C@H](N=C(NS(=O)(=O)c1ccc(Cl)cc1)N1CC(c2ccccc2)C(c2ccc(Cl)cc2)=N1)C(=O)N[C@@H](CO)C(N)=O (some centres not stated) | 0.008 | > 5 | 
2 | CCOC(=O)c1ccc(S(=O)(=O)NC(=NC)N2CC(c3ccccc3)C(c3ccc(Cl)cc3)=N2)cc1 (racemic) | 0.1 |  | 
3 | CN/C(=N\S(=O)(=O)c1ccc(NC(C)=O)cc1)N1CC(c2ccccc2)C(c2ccc(Cl)cc2)=N1 (racemic) | > 1 |  | 
4 | CN=C(NS(=O)(=O)c1ccc(OCC(N)=O)cc1)N1CC(c2ccccc2)C(c2ccc(Cl)cc2)=N1 (racemic) | > 5 |  | 
5 | CC(C)(C)[C@H](N/C(=N\S(=O)(=O)c1ccc(Cl)cc1)N1CC(c2ccccc2)C(c2ccc(Cl)cc2)=N1)C(N)=O (some centres not stated) | 0.002 | > 5 | Papp B→A [2]: < 0.1 ×10⁻⁶ cm/s; Papp A→B [3]: 0.7 ×10⁻⁶ cm/s
6 | C[C@@H](O)[C@H](N/C(=N/S(=O)(=O)c1ccc(Cl)cc1)N1CC(c2ccccc2)C(c2ccc(Cl)cc2)=N1)C(N)=O (some centres not stated) | 0.007 | > 5 | Papp B→A [2]: 18.6 ×10⁻⁶ cm/s; Papp A→B [3]: < 0.9 ×10⁻⁶ cm/s; efflux ratio [4]: > 20
7 | NC(=O)CCN=C(NS(=O)(=O)c1ccc(Cl)cc1)N1CC(c2ccccc2)C(c2ccc(Cl)cc2)=N1 (racemic) | 0.032 | > 5 | Papp B→A [2]: 58 ×10⁻⁶ cm/s; Papp A→B [3]: 0.88 ×10⁻⁶ cm/s; efflux ratio [4]: 66
8 | COC(=O)CN/C(=N\S(=O)(=O)c1ccc(Cl)cc1)N1CC(c2ccccc2)C(c2ccc(Cl)cc2)=N1 (configuration not stated) |  |  | inhibition (Cannabinoid receptor 1 [5]): 88%
9 | COc1ccc(S(=O)(=O)/N=C(\N[C@@H](C)C(=O)N[C@@H](CO)C(N)=O)N2CC(c3ccccc3)C(c3ccc(Cl)cc3)=N2)cc1 (some centres not stated) | > 0.1 | > 5 | 
10 | NC(=O)C[C@H](N=C(NS(=O)(=O)c1ccc(Cl)cc1)N1CC(c2ccccc2)C(c2ccc(Cl)cc2)=N1)C(N)=O (some centres not stated) | > 0.1 | > 5 | 
11 | COC(=O)[C@H](C)N/C(=N\S(=O)(=O)c1ccc(Cl)cc1)N1CC(c2ccccc2)C(c2ccc(Cl)cc2)=N1 (some centres not stated) |  |  | inhibition (Cannabinoid receptor 1 [5]): 96%
12 | NC(=O)[C@@H](N/C(=N\S(=O)(=O)c1ccc(Cl)cc1)N1CC(c2ccccc2)C(c2ccc(Cl)cc2)=N1)C1CCC1 (some centres not stated) | 0.0083 | > 1 | 
13 | C[C@H](N/C(=N\S(=O)(=O)c1ccc(O)cc1)N1CC(c2ccccc2)C(c2ccc(Cl)cc2)=N1)C(N)=O (some centres not stated) | > 0.5 | > 5 | 
14 | C[C@H](N/C(=N\S(=O)(=O)c1ccc(Cl)cc1)N1CC(c2ccccc2)C(c2ccc(Cl)cc2)=N1)C(=O)NCC(N)=O (some centres not stated) | 0.01 | > 1 | 
15 | COc1ccc(S(=O)(=O)NC(=N[C@@H](C)C(N)=O)N2CC(c3ccccc3)C(c3ccc(Cl)cc3)=N2)cc1 (some centres not stated) | 0.07 | > 5 | 
16 | C[C@@H](O)[C@H](N/C(=N\S(=O)(=O)c1ccc(Cl)cc1)N1CC(c2ccccc2)C(c2ccc(Cl)cc2)=N1)C(=O)N[C@@H](CO)C(N)=O (some centres not stated) | 0.007 | > 1 | 
17 | CN=C(NS(=O)(=O)c1ccc(OC)cc1)N1CC(c2ccccc2)C(c2ccc(Cl)cc2)=N1 (racemic) | 0.1 |  | 
18 | NC(=O)[C@H](Cc1ccccc1)N=C(NS(=O)(=O)c1ccc(Cl)cc1)N1CC(c2ccccc2)C(c2ccc(Cl)cc2)=N1 (some centres not stated) |  | > 5 | 
19 | NC(=O)CN=C(NS(=O)(=O)c1ccc(Cl)cc1)N1CC(c2ccccc2)C(c2ccc(Cl)cc2)=N1 (single isomer, unassigned; enantiomer 2) | > 1 | > 1 | 
20 | CCOC(=O)Nc1ccc(S(=O)(=O)NC(=NC)N2CC(c3ccccc3)C(c3ccc(Cl)cc3)=N2)cc1 (racemic) | 0.3 |  | 
21 | CC(C)[C@H](N/C(=N\S(=O)(=O)c1ccc(Cl)cc1)N1CC(c2ccccc2)C(c2ccc(Cl)cc2)=N1)C(=O)NCC(N)=O (some centres not stated) | > 0.1 | > 1 | 
22 | NC(=O)CN=C(NS(=O)(=O)c1ccc(O)cc1)N1CC(c2ccccc2)C(c2ccc(Cl)cc2)=N1 (configuration not stated) | > 0.1 | 5 | 
23 | COc1ccc(S(=O)(=O)NC(=NCC(N)=O)N2CC(c3ccccc3)C(c3ccc(Cl)cc3)=N2)cc1 (configuration not stated) | 0.1 | > 5 | 

Row | Compound | IC50 (Cannabinoid receptor 1 [1]) [µM] | IC50 (Cannabinoid receptor 2) [µM] | also measured
24 | C[C@H](N/C(=N\S(=O)(=O)c1ccc(Cl)cc1)N1CC(c2ccccc2)C(c2ccc(Cl)cc2)=N1)C(N)=O (some centres not stated) | 0.02 | > 1 | Papp B→A [2]: 9.25 ×10⁻⁶ cm/s; Papp A→B [3]: 2.44 ×10⁻⁶ cm/s; efflux ratio [4]: 3.8
25 | CN/C(=N\S(=O)(=O)c1ccc(C(=O)O)cc1)N1CC(c2ccccc2)C(c2ccc(Cl)cc2)=N1 (racemic) | > 5 |  | 
26 | CN/C(=N\S(=O)(=O)c1ccc(C(N)=O)cc1)N1CC(c2ccccc2)C(c2ccc(Cl)cc2)=N1 (racemic) | > 5 |  | 
27 | C[C@H](NC(=O)[C@H](C)N/C(=N\S(=O)(=O)c1ccc(Cl)cc1)N1CC(c2ccccc2)C(c2ccc(Cl)cc2)=N1)C(N)=O (some centres not stated) | 0.027 | > 5 | Papp A→B [3]: 0.3 ×10⁻⁶ cm/s
28 | CC(CN/C(=N\S(=O)(=O)c1ccc(Cl)cc1)N1CC(c2ccccc2)C(c2ccc(Cl)cc2)=N1)C(N)=O (racemic) | 0.026 | > 1 | 
29 | CN=C(NS(=O)(=O)c1ccc(C(=O)NO)cc1)N1CC(c2ccccc2)C(c2ccc(Cl)cc2)=N1 (racemic) | > 5 |  | 
30 | COc1cccc(S(=O)(=O)/N=C(\N[C@H](C(N)=O)C(C)C)N2CC(c3ccccc3)C(c3ccc(Cl)cc3)=N2)c1 (some centres not stated) | 0.004 | > 1 | 
31 | C[C@H](N=C(NS(=O)(=O)c1ccc(Cl)cc1)N1CC(c2ccccc2)C(c2ccc(Cl)cc2)=N1)C(=O)O (some centres not stated) | > 1 |  | 
32 | O=C(O)[C@@H](O)CCN=C(NS(=O)(=O)c1ccc(Cl)cc1)N1CC(c2ccccc2)C(c2ccc(Cl)cc2)=N1 (some centres not stated) | > 1 |  | 
33 | CCOC(=O)[C@@H](O)CCN/C(=N\S(=O)(=O)c1ccc(Cl)cc1)N1CC(c2ccccc2)C(c2ccc(Cl)cc2)=N1 (some centres not stated) |  |  | inhibition (Cannabinoid receptor 1 [5]): 53%
34 | COc1ccc(S(=O)(=O)NC(=N[C@H](C(=O)NCC(N)=O)C(C)C)N2CC(c3ccccc3)C(c3ccc(Cl)cc3)=N2)cc1 (some centres not stated) | > 0.1 | > 5 | 
35 | CC(C)[C@H](N/C(=N\S(=O)(=O)c1ccc(Cl)cc1)N1C[C@@H](c2ccccc2)C(c2ccc(Cl)cc2)=N1)C(N)=O | > 1 |  | 
36 | NC(=O)[C@H](CO)N=C(NS(=O)(=O)c1ccc(Cl)cc1)N1CC(c2ccccc2)C(c2ccc(Cl)cc2)=N1 (some centres not stated) | 0.013 | > 5 | 
37 | NC(=O)CN/C(=N\S(=O)(=O)c1ccc(Cl)cc1)N1CC(c2ccccc2)C(c2ccc(Cl)cc2)=N1 (single isomer, unassigned; enantiomer 1) |  |  | Occ [6]: 0%
38 | O=C(O)CN=C(NS(=O)(=O)c1ccc(Cl)cc1)N1CC(c2ccccc2)C(c2ccc(Cl)cc2)=N1 (configuration not stated) | > 1 |  | 
39 | NC(=O)[C@@H](O)CCN/C(=N\S(=O)(=O)c1ccc(Cl)cc1)N1CC(c2ccccc2)C(c2ccc(Cl)cc2)=N1 (some centres not stated) | 0.066 | > 5 | 
40 | CN=C(NS(=O)(=O)c1ccc(OCC(=O)O)cc1)N1CC(c2ccccc2)C(c2ccc(Cl)cc2)=N1 (racemic) | > 5 |  | 
41 | C[C@H](O)[C@@H](N=C(NS(=O)(=O)c1ccc(Cl)cc1)N1CC(c2ccccc2)C(c2ccc(Cl)cc2)=N1)C(N)=O (some centres not stated) | > 0.1 | > 5 | 
42 | NC(=O)[C@H](Cc1ccccc1)N/C(=N\S(=O)(=O)c1ccc(Cl)cc1)N1CC(c2ccccc2)C(c2ccc(Cl)cc2)=N1 (some centres not stated) |  |  | inhibition (Cannabinoid receptor 1 [5]): 61%
43 | CC(C)[C@H](N/C(=N\S(=O)(=O)c1ccc(Cl)cc1)N1CC(c2ccccc2)C(c2ccc(Cl)cc2)=N1)C(=O)N[C@@H](C)C(N)=O (some centres not stated) | 0.1 | > 5 | 
44 | CC(C)[C@H](N/C(=N\S(=O)(=O)c1ccc(Cl)cc1)N1C[C@H](c2ccccc2)C(c2ccc(Cl)cc2)=N1)C(N)=O | 0.0005 | > 1 | Occ (Mus musculus [7]): 10%; Occ (Mus musculus [8]): 0%; Occ (Mus musculus [9]): 0%; Occ [6]: 0%
45 | CC(C)(N/C(=N\S(=O)(=O)c1ccc(Cl)cc1)N1CC(c2ccccc2)C(c2ccc(Cl)cc2)=N1)C(N)=O (racemic) | 0.0085 | > 1 | 
